Source: publication PMC7049346 (Haematologica, 2019)

Key:
PDE1B = PDE1B (Homo sapiens, UniProt Q01064); assay: PDE enzyme inhibition, radiometric assay; assay type: biochemical
Outline: (§1)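 Recombinant human PDE enzymes (33 in the panel) were incubated in vitro with increasing concentrations of the test compound. Enzyme activity was measured radiometrically and IC50 values derived.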

PDE1C = PDE1C (Homo sapiens, UniProt Q14123); assay: PDE enzyme inhibition, radiometric assay; assay type: biochemical
Outline: as §1

PDE3A = PDE3A (Homo sapiens, UniProt Q14432); assay: PDE enzyme inhibition, radiometric assay; assay type: biochemical
Sequence of PDE3A (Q14432 whole entry): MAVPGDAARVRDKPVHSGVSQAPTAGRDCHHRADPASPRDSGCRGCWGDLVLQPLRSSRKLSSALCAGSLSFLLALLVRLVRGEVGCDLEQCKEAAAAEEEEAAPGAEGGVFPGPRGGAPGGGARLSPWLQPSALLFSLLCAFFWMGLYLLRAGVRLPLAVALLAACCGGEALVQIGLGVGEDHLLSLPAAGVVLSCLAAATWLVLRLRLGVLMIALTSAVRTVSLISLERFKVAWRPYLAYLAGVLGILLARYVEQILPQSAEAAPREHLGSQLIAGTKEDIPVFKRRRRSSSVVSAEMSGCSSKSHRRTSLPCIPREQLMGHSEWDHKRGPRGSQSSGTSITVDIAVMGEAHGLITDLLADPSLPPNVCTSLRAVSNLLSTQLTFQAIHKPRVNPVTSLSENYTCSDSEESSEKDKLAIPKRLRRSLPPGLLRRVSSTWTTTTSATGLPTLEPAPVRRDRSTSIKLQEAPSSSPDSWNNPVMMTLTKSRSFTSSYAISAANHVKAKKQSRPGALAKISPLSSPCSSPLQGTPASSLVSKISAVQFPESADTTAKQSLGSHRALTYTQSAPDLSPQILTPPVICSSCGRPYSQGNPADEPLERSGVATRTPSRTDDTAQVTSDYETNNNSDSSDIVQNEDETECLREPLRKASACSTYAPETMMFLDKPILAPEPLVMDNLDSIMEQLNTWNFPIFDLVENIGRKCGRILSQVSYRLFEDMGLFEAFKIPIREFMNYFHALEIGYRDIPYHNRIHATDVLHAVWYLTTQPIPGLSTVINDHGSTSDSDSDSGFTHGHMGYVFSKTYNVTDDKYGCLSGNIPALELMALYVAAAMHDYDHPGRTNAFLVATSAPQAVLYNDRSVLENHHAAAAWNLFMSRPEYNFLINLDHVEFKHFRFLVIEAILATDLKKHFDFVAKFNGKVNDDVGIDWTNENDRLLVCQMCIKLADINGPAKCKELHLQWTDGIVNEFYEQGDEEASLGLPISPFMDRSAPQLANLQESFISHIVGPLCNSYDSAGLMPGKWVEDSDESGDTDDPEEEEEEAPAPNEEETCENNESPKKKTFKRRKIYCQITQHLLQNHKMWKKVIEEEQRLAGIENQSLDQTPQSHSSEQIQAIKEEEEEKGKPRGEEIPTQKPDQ
Outline: as §1

PDE3B = PDE3B (Homo sapiens, UniProt Q13370); assay: PDE enzyme inhibition, radiometric assay; assay type: biochemical
Outline: as §1

PDE4A1 = PDE4A1 (Homo sapiens, UniProt P27815); assay: PDE enzyme inhibition, radiometric assay; assay type: biochemical
Outline: as §1

PDE4A4 = PDE4A4 (Homo sapiens, UniProt P27815); assay: PDE enzyme inhibition, radiometric assay; assay type: biochemical
Sequence of PDE4A4 (P27815 whole entry): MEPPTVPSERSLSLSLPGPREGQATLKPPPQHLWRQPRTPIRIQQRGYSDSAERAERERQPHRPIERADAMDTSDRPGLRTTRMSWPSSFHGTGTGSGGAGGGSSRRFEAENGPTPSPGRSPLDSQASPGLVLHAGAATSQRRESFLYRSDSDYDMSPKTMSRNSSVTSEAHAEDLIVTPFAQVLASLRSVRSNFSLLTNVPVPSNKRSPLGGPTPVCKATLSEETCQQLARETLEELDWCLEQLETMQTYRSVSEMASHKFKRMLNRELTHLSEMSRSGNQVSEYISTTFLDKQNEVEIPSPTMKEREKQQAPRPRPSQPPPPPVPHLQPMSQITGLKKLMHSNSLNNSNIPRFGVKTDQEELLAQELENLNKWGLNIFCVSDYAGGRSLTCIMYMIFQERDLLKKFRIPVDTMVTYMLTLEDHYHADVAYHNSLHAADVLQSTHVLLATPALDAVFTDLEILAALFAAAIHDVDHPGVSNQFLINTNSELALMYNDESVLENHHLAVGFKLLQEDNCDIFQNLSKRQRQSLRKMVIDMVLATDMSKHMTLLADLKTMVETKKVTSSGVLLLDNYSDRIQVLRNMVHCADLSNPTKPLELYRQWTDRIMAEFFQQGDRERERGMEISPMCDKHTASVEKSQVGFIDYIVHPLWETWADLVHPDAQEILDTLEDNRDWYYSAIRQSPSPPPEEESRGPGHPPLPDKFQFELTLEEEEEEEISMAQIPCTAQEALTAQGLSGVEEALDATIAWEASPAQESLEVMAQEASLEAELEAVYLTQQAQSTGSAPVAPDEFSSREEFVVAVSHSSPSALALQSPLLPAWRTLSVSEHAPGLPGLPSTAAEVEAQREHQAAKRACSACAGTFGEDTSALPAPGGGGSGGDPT
Outline: as §1

PDE4B1 = PDE4B1 (Homo sapiens, UniProt Q07343); assay: PDE enzyme inhibition, radiometric assay; assay type: biochemical
Outline: as §1

PDE4B2 = PDE4B2 (Homo sapiens, UniProt Q07343); assay: PDE enzyme inhibition, radiometric assay; assay type: biochemical
Outline: as §1

PDE4B3 = PDE4B3 (Homo sapiens, UniProt Q07343); assay: PDE enzyme inhibition, radiometric assay; assay type: biochemical
Outline: as §1

PDE4D2 = PDE4D2 (Homo sapiens, UniProt Q08499); assay: PDE enzyme inhibition, radiometric assay; assay type: biochemical
Sequence of PDE4D2 (Q08499 303-809): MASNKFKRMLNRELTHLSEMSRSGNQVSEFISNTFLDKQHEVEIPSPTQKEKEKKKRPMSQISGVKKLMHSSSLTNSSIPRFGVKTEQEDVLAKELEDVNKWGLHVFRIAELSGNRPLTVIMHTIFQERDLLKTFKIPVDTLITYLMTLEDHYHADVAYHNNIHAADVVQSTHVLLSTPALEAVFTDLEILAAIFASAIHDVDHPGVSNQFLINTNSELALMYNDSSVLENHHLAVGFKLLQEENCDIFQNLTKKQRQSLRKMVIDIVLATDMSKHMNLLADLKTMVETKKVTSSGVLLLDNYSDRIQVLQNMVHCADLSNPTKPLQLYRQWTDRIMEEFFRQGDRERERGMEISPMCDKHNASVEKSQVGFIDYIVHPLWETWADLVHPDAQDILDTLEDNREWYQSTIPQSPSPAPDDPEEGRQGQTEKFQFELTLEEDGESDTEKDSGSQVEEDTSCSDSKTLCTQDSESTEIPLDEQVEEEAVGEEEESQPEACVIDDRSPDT
Outline: as §1

PDE4D3 = PDE4D3 (Homo sapiens, UniProt Q08499); assay: PDE enzyme inhibition, radiometric assay; assay type: biochemical
Outline: as §1

PDE4D4 = PDE4D4 (Homo sapiens, UniProt Q08499); assay: PDE enzyme inhibition, radiometric assay; assay type: biochemical
Outline: as §1

PDE4D5 = PDE4D5 (Homo sapiens, UniProt Q08499); assay: PDE enzyme inhibition, radiometric assay; assay type: biochemical
Outline: as §1

PDE4D7 = PDE4D7 (Homo sapiens, UniProt Q08499); assay: PDE enzyme inhibition, radiometric assay; assay type: biochemical
Sequence of PDE4D7 (Q08499 1-748 isoform Q08499-11): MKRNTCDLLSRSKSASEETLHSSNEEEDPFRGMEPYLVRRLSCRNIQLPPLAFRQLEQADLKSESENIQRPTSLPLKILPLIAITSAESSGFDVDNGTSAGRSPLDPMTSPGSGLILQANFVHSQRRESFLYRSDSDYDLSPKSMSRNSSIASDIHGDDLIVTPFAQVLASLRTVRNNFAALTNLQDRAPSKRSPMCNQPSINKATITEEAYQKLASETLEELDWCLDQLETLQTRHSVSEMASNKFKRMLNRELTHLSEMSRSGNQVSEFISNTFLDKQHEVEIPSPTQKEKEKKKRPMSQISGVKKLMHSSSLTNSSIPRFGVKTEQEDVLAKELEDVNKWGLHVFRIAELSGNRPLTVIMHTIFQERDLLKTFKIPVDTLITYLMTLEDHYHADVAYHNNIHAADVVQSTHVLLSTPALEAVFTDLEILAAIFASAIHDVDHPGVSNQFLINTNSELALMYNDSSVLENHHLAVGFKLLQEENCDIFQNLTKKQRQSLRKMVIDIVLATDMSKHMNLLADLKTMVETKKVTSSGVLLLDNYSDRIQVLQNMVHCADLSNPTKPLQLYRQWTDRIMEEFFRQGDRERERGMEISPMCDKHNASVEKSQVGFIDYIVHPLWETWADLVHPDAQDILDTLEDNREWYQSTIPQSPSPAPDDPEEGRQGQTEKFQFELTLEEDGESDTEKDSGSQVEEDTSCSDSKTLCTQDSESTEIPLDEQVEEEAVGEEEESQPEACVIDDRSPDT
Outline: as §1

PDE5A1 = PDE5A1 (Homo sapiens, UniProt O76074); assay: PDE enzyme inhibition, radiometric assay; assay type: biochemical
Outline: as §1

PDE5A2 = PDE5A2 (Homo sapiens, UniProt O76074); assay: PDE enzyme inhibition, radiometric assay; assay type: biochemical
Outline: as §1

PDE6AB = PDE6AB (Homo sapiens, UniProt P16499+P35913); assay: PDE enzyme inhibition, radiometric assay; assay type: biochemical
Sequence of PDE6AB (P16499 whole entry): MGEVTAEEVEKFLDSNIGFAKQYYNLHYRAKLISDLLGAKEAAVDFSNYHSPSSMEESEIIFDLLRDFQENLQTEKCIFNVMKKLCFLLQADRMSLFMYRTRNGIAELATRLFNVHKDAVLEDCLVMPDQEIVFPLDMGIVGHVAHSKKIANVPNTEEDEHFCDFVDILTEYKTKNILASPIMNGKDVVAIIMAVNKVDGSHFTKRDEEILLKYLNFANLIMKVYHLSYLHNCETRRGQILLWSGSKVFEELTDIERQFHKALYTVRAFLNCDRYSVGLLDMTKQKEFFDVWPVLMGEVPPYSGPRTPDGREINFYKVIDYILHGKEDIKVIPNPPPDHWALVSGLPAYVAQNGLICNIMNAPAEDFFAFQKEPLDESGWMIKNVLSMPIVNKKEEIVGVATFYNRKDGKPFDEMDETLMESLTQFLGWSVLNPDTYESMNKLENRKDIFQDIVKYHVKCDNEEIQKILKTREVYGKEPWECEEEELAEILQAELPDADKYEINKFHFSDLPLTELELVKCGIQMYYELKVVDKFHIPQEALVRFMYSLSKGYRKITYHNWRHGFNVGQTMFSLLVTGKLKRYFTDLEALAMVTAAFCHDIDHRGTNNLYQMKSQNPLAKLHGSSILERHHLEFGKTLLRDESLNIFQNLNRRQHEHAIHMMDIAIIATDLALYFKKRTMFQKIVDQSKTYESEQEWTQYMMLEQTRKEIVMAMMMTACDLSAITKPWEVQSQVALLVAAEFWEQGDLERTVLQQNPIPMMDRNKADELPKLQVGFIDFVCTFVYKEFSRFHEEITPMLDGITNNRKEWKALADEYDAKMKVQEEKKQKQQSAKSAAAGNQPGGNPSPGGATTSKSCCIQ
Sequence of PDE6AB (P35913 whole entry): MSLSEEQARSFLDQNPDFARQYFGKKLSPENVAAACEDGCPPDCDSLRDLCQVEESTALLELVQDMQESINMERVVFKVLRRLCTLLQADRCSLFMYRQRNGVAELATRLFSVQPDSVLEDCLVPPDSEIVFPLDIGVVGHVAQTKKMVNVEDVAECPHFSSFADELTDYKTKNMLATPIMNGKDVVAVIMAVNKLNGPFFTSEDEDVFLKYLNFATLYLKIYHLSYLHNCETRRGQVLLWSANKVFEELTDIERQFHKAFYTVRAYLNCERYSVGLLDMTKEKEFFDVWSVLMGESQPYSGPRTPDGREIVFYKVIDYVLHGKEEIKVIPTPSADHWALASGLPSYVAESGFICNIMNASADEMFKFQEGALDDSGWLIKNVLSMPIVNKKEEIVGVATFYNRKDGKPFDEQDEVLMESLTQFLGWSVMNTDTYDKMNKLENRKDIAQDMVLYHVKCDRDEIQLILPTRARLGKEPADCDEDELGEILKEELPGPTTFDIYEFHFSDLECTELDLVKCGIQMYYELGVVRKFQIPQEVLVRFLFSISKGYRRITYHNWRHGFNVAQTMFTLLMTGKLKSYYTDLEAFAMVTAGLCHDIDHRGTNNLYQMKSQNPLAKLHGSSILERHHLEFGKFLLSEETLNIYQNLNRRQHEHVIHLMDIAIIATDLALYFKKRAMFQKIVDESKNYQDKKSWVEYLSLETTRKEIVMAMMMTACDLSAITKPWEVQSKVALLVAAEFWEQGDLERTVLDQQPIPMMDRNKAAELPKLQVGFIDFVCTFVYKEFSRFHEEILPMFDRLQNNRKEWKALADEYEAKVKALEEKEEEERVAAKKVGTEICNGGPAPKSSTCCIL
Outline: as §1

PDE6C = PDE6C (Homo sapiens, UniProt P51160); assay: PDE enzyme inhibition, radiometric assay; assay type: biochemical
Outline: as §1

PDE7A = PDE7A (Homo sapiens, UniProt Q13946); assay: PDE enzyme inhibition, radiometric assay; assay type: biochemical
Outline: as §1

PDE7B = PDE7B (Homo sapiens, UniProt Q9NP56); assay: PDE enzyme inhibition, radiometric assay; assay type: biochemical
Outline: as §1

PDE8B = PDE8B (Homo sapiens, UniProt O95263); assay: PDE enzyme inhibition, radiometric assay; assay type: biochemical
Outline: as §1

PDE9A2 = PDE9A2 (Homo sapiens, UniProt O76083); assay: PDE enzyme inhibition, radiometric assay; assay type: biochemical; details: IC50, recombinant human PDE9A2
Outline: as §1

K562 cells [1] = assay: cGMP induction in K562 cells; assay type: cell-based, human; details: 6 h
Outline: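 Actively growing K562 cells were treated for 6 h with increasing concentrations of the test compound or hydroxyurea. cGMP was measured by non-radioactive enzyme immunoassay using the acetylation protocol, and protein by BCA assay. Data are means±Standard Errors.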

K562 cells [2] = assay: HbF induction in K562 cells; assay type: cell-based, human; details: 72 h
UT-7 cells = assay: HbF induction in UT-7 cells; assay type: cell-based, human; details: GM-CSF dependent erythroid line UT-7; data not shown
K562 cells [3] = assay: Cytotoxicity in K562 cells; assay type: cell-based, human; details: end of 72-h culture
Outline: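 Actively growing K562 cells were cultured for 72 h with increasing concentrations of the test compound. Terminal viability was scored by automated cell counting or trypan-blue exclusion, or by an ATP-based luminescence assay. Apoptosis was checked by Annexin V flow cytometry.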

HbSS-Townes mice [4] = assay: Townes SCD model, 30 days daily oral dosing; assay type: in vivo; details: 30 days
HbSS-Townes mice [5] = assay: HbSS-Townes vaso-occlusive crisis model; assay type: in vivo
mice = assay: Classical fear conditioning model of learning and memory; assay type: in vivo; details: similar dose of both PDE9i
rats = assay: Long-term toxicology study in normal rats; assay type: in vivo; details: data not shown
dogs = assay: Long-term toxicology study in dogs; assay type: in vivo
rodents = assay: Fertility and fetal development in rodents; assay type: in vivo
[6] = Locomotor activity and behavioral responses in toxicology studies; assay type: in vivo; details: data not shown

IC50 (PDE1B): 8.48 µM
IC50 (PDE1C): 12.2 µM
IC50 (PDE3A): > 100 µM
IC50 (PDE3B): > 100 µM
IC50 (PDE4A1): > 100 µM
IC50 (PDE4A4): > 100 µM
IC50 (PDE4B1): > 100 µM
IC50 (PDE4B2): > 100 µM
IC50 (PDE4B3): > 100 µM
IC50 (PDE4D2): > 100 µM
IC50 (PDE4D3): > 100 µM
IC50 (PDE4D4): > 100 µM
IC50 (PDE4D5): > 100 µM
IC50 (PDE4D7): > 100 µM
IC50 (PDE5A1): > 100 µM
IC50 (PDE5A2): 81.9 µM
IC50 (PDE6AB): > 100 µM
IC50 (PDE6C): > 100 µM
IC50 (PDE7A): > 100 µM
IC50 (PDE7B): > 100 µM
IC50 (PDE8B): > 100 µM
IC50 (PDE9A2): 0.01 µM
SMILES: C[C@@H]1CN(Cc2ncccn2)C[C@H]1c1cn2c(C3CCOCC3)ncc2c(=O)[nH]1 [IMR-687]
cGMP induction (K562 cells [1]): induced cGMP in a dosedependent manner
HbF induction (ELISA) (K562 cells [2]): dose-dependently induced more HbF than either BAY73-6691 or BAY 41-2271
HbF induction relative to a dose of HU that demonstrated cytotoxicity (K562 cells [2]; 10 μM IMR-687): 4.6 times
HbF induction (UT-7 cells): Induction of HbF by IMR-687 was observed
Cytotoxicity (cell counts) (K562 cells [3]): not observed
WBC lower than vehicle (HbSS-Townes mice [4]; 30 mg/kg): 36%
increase in Hb (HbSS-Townes mice [4]; 30 mg/kg): 1.5 g/dL
increase in hematocrit (HbSS-Townes mice [4]; 30 mg/kg): 10%
increase in mature RBC (HbSS-Townes mice [4]; 30 mg/kg): 27%
increase in plasma nitrite levels (HbSS-Townes mice [4]; 30 mg/kg): ~2.5 fold
reduction in reticulocyte counts (HbSS-Townes mice [4]; 30 mg/kg): 36%
reduction of MPO levels (HbSS-Townes mice [4]; 30 mg/kg): 2.3 fold
reduction of plasma bilirubin and LDH vs vehicle treated SS mice (HbSS-Townes mice [4]; 30 mg/kg): over 2 fold
reduction of plasma free Hb levels (HbSS-Townes mice [4]; 30 mg/kg): over 55%
lung MPO levels (HbSS-Townes mice [4]; 30 mg/kg, HbSS-Townes vehicle 3.1 mU/L, P<0.0001): 1.3 mU/L
reduction of lung arginase vs vehicle (HbSS-Townes mice [4]; 30 mg/kg, P<0.0001): 25%
plasma bilirubin (HbSS-Townes mice [4]; 30 mg/kg, P<0.01): 4.7 mg/dL
LDH activity (HbSS-Townes mice [4]; 30 mg/kg, P<0.05): 102 AU
plasma nitrite levels (HbSS-Townes mice [4]; 30 mg/kg, untreated SS mice 0.56 mg/mL, P<0.05): 1.39 mg/mL
WBC count (HbSS-Townes mice [4]; 30 mg/kg, vehicle 38.2×10^9/L, P<0.05): 2.41e+10 L⁻¹
decrease in sickled RBC vs vehicle (HbSS-Townes mice [4]; 30 mg/kg/day): 2 fold
increase in the percent of HbF+ F-cells vs vehicle (HbSS-Townes mice [4]; 30 mg/kg/day): greater than 3 fold
percent of HbF+ F-cells (HbSS-Townes mice [4]; 30 mg/kg/day, vehicle 8.4%): 27.3%
percent sickled RBC (HbSS-Townes mice [4]; 30 mg/kg/day, vehicle 56.3%): 24.4%
microvascular stasis (HbSS-Townes mice [5]; 10 mg/kg/day for ten days, 1 h in normoxia, vehicle 33%, P<0.05): 20%
microvascular stasis (HbSS-Townes mice [5]; 10 mg/kg/day for ten days, 4 h in normoxia, vehicle 16%, ns): 14%
microvascular stasis (HbSS-Townes mice [5]; 30 mg/kg/day for ten days, 4 h in normoxia, vehicle 16%, P<0.01): 7%
conditioned fear responses (mice): no effect
peripheral WBC counts (rats; normal rats, up to 6 months, super-physiological doses): did not result in any reduction in peripheral WBC counts
myelotoxicity, histological examination of bone marrow smears (rats; rats): did not demonstrate any myelotoxicity
myelotoxicity, histological examination of bone marrow smears (dogs; data not shown): did not demonstrate any myelotoxicity
peripheral WBC counts (dogs; up to 9 months, oral daily 10, 25, or 50 mg/kg): did not result in any reduction in peripheral WBC counts
genotoxicity (Genotoxicity): not genotoxic
impact on fertility or fetal development (rodents): did not impact fertility or fetal development
effect on locomotor activity or behavioral responses [6]: no effect
